Measured values from ChEMBL document CHEMBL5143669, “Stapled peptides as scaffolds for developing radiotracers for intracellular targets: Preliminary evaluation of a radioiodinated MDM2-binding stapled peptide in the SJSA-1 osteosarcoma model” (Bioorg Med Chem Lett, 2022).

Tests used:
Conditions in all cases: in vivo
[1] = Biodistribution in Bone of athymic mouse xenografted with human SJSA-1 cells at 166.5 kBq, iv after 24 hrs by automated gamma counting method; type: ADME, organism-based, Bone element
Summary of the method: (§1)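 125I-labeled peptide (166.5 kBq in 100 μL) was injected via tail vein into athymic mice bearing flank SJSA-1 xenografts, n = 5 per time point. Tumors, blood and major organs were gamma-counted at 0.5, 2, 6 and 24 h post-injection. Values are %ID/g.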

[2] = Biodistribution in Thyroid of athymic mouse xenografted with human SJSA-1 cells at 166.5 kBq, iv after 6 hrs by automated gamma counting method; type: ADME, organism-based, Thyroid gland
Summary of the method: (§2)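 Athymic mice bearing flank SJSA-1 xenografts received 125I-SIB-labeled peptide (166.5 kBq, 100 μL) by tail vein; groups of five per time point. Tumor, blood and organs were taken at 0.5–24 h and counted by gamma counter; values expressed as %ID/g.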

[3] = Biodistribution in Muscle of athymic mouse xenografted with human SJSA-1 cells at 166.5 kBq, iv after 2 hrs by automated gamma counting method; type: ADME, organism-based, Muscle tissue; summary of the method: as §1
[4] = Biodistribution in Tumor of athymic mouse xenografted with human SJSA-1 cells at 166.5 kBq, iv after 24 hrs by automated gamma counting method; type: ADME, organism-based, Neoplasm; summary of the method: as §2
[5] = Biodistribution in Blood of athymic mouse xenografted with human SJSA-1 cells at 166.5 kBq, iv after 2 hrs by automated gamma counting method; type: ADME, organism-based; summary of the method: as §1
[6] = Biodistribution in Thyroid of athymic mouse xenografted with human SJSA-1 cells at 166.5 kBq, iv after 24 hrs by automated gamma counting method; type: ADME, organism-based, Thyroid gland; summary of the method: as §2
[7] = Biodistribution in Bone of athymic mouse xenografted with human SJSA-1 cells at 166.5 kBq, iv after 6 hrs by automated gamma counting method; type: ADME, organism-based, Bone element; summary of the method: as §1

CC(=O)NC(CCCCNC(=O)c1cccc([125I])c1)C(=O)NCCCCCC(=O)N[C@H](C(=O)N[C@@H](CO)C(=O)N[C@@H](Cc1ccccc1)C(=O)N[C@@]1(C)CCCCCC/C=C/CCC[C@@](C)(C(=O)N[C@@H](CCC(=O)O)C(=O)N[C@@H](CC(N)=O)C(=O)N[C@@H](Cc2ccccc2)C(N)=O)NC(=O)[C@H](CC(C)C)NC(=O)[C@H](CC(C)C)NC(=O)[C@H](C)NC(=O)[C@H](Cc2c[nH]c3ccccc23)NC(=O)[C@H](Cc2ccc(O)cc2)NC(=O)[C@H](CCC(=O)O)NC1=O)[C@@H](C)O (some centres not stated)
Drug uptake [1]: 0.16 % ID/g
Drug uptake [2]: 1.19 % ID/g
Drug uptake [3]: 0.24 % ID/g
Drug uptake [4]: 0.36 % ID/g
Drug uptake [5]: 6.84 % ID/g
Drug uptake [6]: 0.27 % ID/g
Drug uptake [7]: 0.29 % ID/g
